Values joined by “and” are separate entries in the source; they are usually repeats but may differ in a detail not shown here. Identical values can stand only once.
Legend:
ADRA2B = experiment: PathHunter β-arrestin; assay type: cell-based; conditions: antagonist mode, 6 μM
How it was run: (§1)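 β-Arrestin recruitment assay: the enzyme acceptor is fused to β-arrestin and the ED fragment to the GPCR. Recruitment restores β-galactosidase, read by chemiluminescence. % activity = 100% × (test − vehicle)/(max control ligand − vehicle). % inhibition = 100% × (1 − (test − vehicle)/(EC80 control − vehicle)). An agonist hit needs >30% activity and RLU > baseline + 3×SD. An antagonist hit needs >35% inhibition and RLU < EC80 RLU − 3×SD.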

ADRA2C = experiment: PathHunter β-arrestin; assay type: cell-based; conditions: antagonist mode, 6 μM
How it was run: as §1

AGTRL1 = experiment: PathHunter β-arrestin; assay type: cell-based; conditions: agonist mode, 6 μM
How it was run: as §1

AVPR1A = experiment: PathHunter β-arrestin; assay type: cell-based; conditions: antagonist mode, 6 μM
How it was run: as §1

C3AR1 = experiment: PathHunter β-arrestin; assay type: cell-based; conditions: antagonist mode, 6 μM
How it was run: as §1

C5L2 = experiment: PathHunter β-arrestin; assay type: cell-based; conditions: antagonist mode, 6 μM
How it was run: as §1

CALCR-RAMP2 = experiment: PathHunter β-arrestin; assay type: cell-based; conditions: agonist mode, 6 μM
How it was run: as §1

CCR2 = experiment: PathHunter β-arrestin; assay type: cell-based; conditions: antagonist mode, 6 μM
How it was run: as §1

CHRM1 = experiment: PathHunter β-arrestin; assay type: cell-based; conditions: 6 μM
How it was run: (§2)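 Engineered cells express the receptor fused to one β-galactosidase fragment (ED) and β-arrestin fused to the complementing fragment (EA). Receptor activation recruits β-arrestin, which restores enzyme activity, and this is read by chemiluminescence (RLU). Agonist % activity is 100% × (test − vehicle)/(maximal control ligand − vehicle). Antagonist mode is challenged with an EC80 control agonist, and % inhibition is 100% × (1 − (test − vehicle)/(EC80 − vehicle)). Hits require >30% activity or >35% inhibition, plus a 3×SD RLU margin.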

CHRM3 = experiment: PathHunter β-arrestin; assay type: cell-based; conditions: 6 μM
How it was run: as §2

CHRM5 = experiment: PathHunter β-arrestin; assay type: cell-based; conditions: 6 μM
How it was run: as §2

CMKLR1 = experiment: PathHunter β-arrestin; assay type: cell-based; conditions: antagonist mode, 6 μM
How it was run: as §2

CXCR5 = experiment: PathHunter β-arrestin; assay type: cell-based; conditions: 6 μM
How it was run: as §2

CXCR7 = experiment: PathHunter β-arrestin; assay type: cell-based; conditions: antagonist mode, 6 μM
How it was run: as §2

DRD5 = experiment: PathHunter β-arrestin; assay type: cell-based; conditions: 6 μM
How it was run: as §2

EBI2 = experiment: PathHunter β-arrestin; assay type: cell-based; conditions: antagonist mode, 6 μM
How it was run: as §2

EDG6 = experiment: PathHunter β-arrestin; assay type: cell-based; conditions: 6 μM
How it was run: as §2

FPRL1 = experiment: PathHunter β-arrestin; assay type: cell-based; conditions: antagonist mode, 6 μM
How it was run: as §2

GALR1 = experiment: PathHunter β-arrestin; assay type: cell-based; conditions: 6 μM
How it was run: as §2

GPR35 = experiment: PathHunter β-arrestin; assay type: cell-based; conditions: 6 μM
How it was run: (§3)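 Vendor-run (DiscoveRx) PathHunter enzyme fragment complementation. β-Arrestin carries the EA fragment and the receptor carries ED; recruitment restores β-gal activity, read by chemiluminescence (RLU). Agonist % activity = vehicle-subtracted RLU relative to max control ligand (gpcrMAX) or to vehicle (orphanMAX). Antagonist % inhibition = 100% × (1 − vehicle-subtracted sample RLU / vehicle-subtracted EC80 agonist control RLU).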

HRH2 = experiment: PathHunter β-arrestin; assay type: cell-based; conditions: 6 μM
How it was run: as §3

HRH3 = experiment: PathHunter β-arrestin; assay type: cell-based; conditions: 6 μM
How it was run: as §3

HTR1F = experiment: PathHunter β-arrestin; assay type: cell-based; conditions: 6 μM
How it was run: as §3

MC3R = experiment: PathHunter β-arrestin; assay type: cell-based; conditions: 6 μM
How it was run: as §3

MCHR1 = experiment: PathHunter β-arrestin; assay type: cell-based; conditions: 6 μM
How it was run: as §3

MCHR2 = experiment: PathHunter β-arrestin; assay type: cell-based; conditions: 6 μM
How it was run: as §3

NPFFR1 = experiment: PathHunter β-arrestin; assay type: cell-based; conditions: 6 μM
How it was run: as §3

OXER1 = experiment: PathHunter β-arrestin; assay type: cell-based; conditions: agonist mode, 6 μM
P2RY12 = experiment: PathHunter β-arrestin; assay type: cell-based; conditions: 6 μM
How it was run: (§4)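 β-Arrestin recruitment to GPCR read by β-galactosidase fragment complementation and chemiluminescence. Agonist: % = 100 × (test − vehicle)/(max control ligand − vehicle), hit at >30% and RLU > baseline + 3 SD. Antagonist, against EC80 agonist: % inhibition = 100 × (1 − (test − vehicle)/(EC80 − vehicle)), hit at >35% and RLU < EC80 − 3 SD.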

P2RY2 = experiment: PathHunter β-arrestin; assay type: cell-based; conditions: 6 μM
How it was run: as §4

PPYR1 = experiment: PathHunter β-arrestin; assay type: cell-based; conditions: antagonist mode, 6 μM
SSTR1 = experiment: PathHunter β-arrestin; assay type: cell-based; conditions: agonist mode, 6 μM
TLR10 = experiment: western blot, JJ012 cells; assay type: cell-based, human; conditions: vs untreated control, overnight incubation
TLR6 = experiment: immunocytochemistry, colocalization with TLR6, JJ012 cells; assay type: cell-based, human; conditions: TLR6 yellow (DyLight 550), PRP-1 green (Alexa Fluor 488)
TLR2 = experiment: RT2 qPCR primer assay, JJ012 cells; assay type: cell-based, human; conditions: 1 μg/ml PRP-1
How it was run: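 RNA was extracted, checked by spectrophotometry and reverse-transcribed. Custom RT2 SYBR-Green primer assays were run on three samples in technical triplicate. Ct was normalised to mean GAPDH/ACTB, ΔΔCt taken versus control, and fold change = 2^−ΔΔCt.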

Question: With Proline rich polypeptide 1 [PRP-1] as the substance, how does the “% Inhibition” value (ADRA2B) read?
Answer: 2%

Question: What about the “% Inhibition” value (ADRA2C) of the same substance?
Answer: −4%

Question: What about the “% Activity” value (AGTRL1) of the same substance?
Answer: 1%

Question: What about the “% Inhibition” value (AVPR1A) of the same substance?
Answer: −1%

Question: And the “% Inhibition” value (C3AR1)?
Answer: −2%

Question: What about the “% Inhibition” value (C5L2) of the same substance?
Answer: −5%

Question: And the “% Activity” value (CALCR-RAMP2)?
Answer: 2%

Question: What about the “% Inhibition” value (CCR2) of the same substance?
Answer: −3%

Question: And the “% Activity” value (CHRM1; agonist mode)?
Answer: 1%

Question: And the “% Inhibition” value (CHRM1; antagonist mode)?
Answer: −12%

Question: What about the “% Activity” value (CHRM3; agonist mode) of the same substance?
Answer: 2%

Question: And the “% Inhibition” value (CHRM3; antagonist mode)?
Answer: −6%

Question: And the “% Activity” value (CHRM5; agonist mode)?
Answer: 5%

Question: What about the “% Inhibition” value (CHRM5; antagonist mode) of the same substance?
Answer: −4%

Question: What about the “% Inhibition” value (CMKLR1) of the same substance?
Answer: −2%

Question: And the “% Activity” value (CXCR5; agonist mode)?
Answer: 1%

Question: And the “% Inhibition” value (CXCR5; antagonist mode)?
Answer: −8%

Question: What about the “% Inhibition” value (CXCR7) of the same substance?
Answer: −2%

Question: What about the “% Activity” value (DRD5; agonist mode) of the same substance?
Answer: 1%

Question: What about the “% Inhibition” value (DRD5; antagonist mode) of the same substance?
Answer: −8%

Question: And the “% Inhibition” value (EBI2)?
Answer: −1%

Question: And the “% Activity” value (EDG6; agonist mode)?
Answer: −2%

Question: What about the “% Inhibition” value (EDG6; antagonist mode) of the same substance?
Answer: 4%

Question: And the “% Inhibition” value (FPRL1)?
Answer: −2%

Question: What about the “% Activity” value (GALR1; agonist mode) of the same substance?
Answer: 1%

Question: And the “% Inhibition” value (GALR1; antagonist mode)?
Answer: −4%

Question: And the “% Activity” value (GPR35; agonist mode)?
Answer: 1%

Question: What about the “% Inhibition” value (GPR35; antagonist mode) of the same substance?
Answer: −6%

Question: What about the “% Activity” value (HRH2; agonist mode) of the same substance?
Answer: 1%

Question: And the “% Inhibition” value (HRH2; antagonist mode)?
Answer: 1%

Question: What about the “% Activity” value (HRH3; agonist mode) of the same substance?
Answer: 2%

Question: And the “% Inhibition” value (HRH3; antagonist mode)?
Answer: −6%

Question: And the “% Activity” value (HTR1F; agonist mode)?
Answer: 2%

Question: What about the “% Inhibition” value (HTR1F; antagonist mode) of the same substance?
Answer: 2%

Question: What about the “% Activity” value (MC3R; agonist mode) of the same substance?
Answer: 3%

Question: What about the “% Inhibition” value (MC3R; antagonist mode) of the same substance?
Answer: −6%

Question: What about the “% Activity” value (MCHR1; agonist mode) of the same substance?
Answer: 1%

Question: And the “% Inhibition” value (MCHR1; antagonist mode)?
Answer: −4%

Question: And the “% Activity” value (MCHR2; agonist mode)?
Answer: 1%

Question: And the “% Inhibition” value (MCHR2; antagonist mode)?
Answer: −3%

Question: And the “% Activity” value (NPFFR1; agonist mode)?
Answer: 3%

Question: And the “% Inhibition” value (NPFFR1; antagonist mode)?
Answer: −3%

Question: And the “% Activity” value (OXER1)?
Answer: −2%

Question: And the “% Activity” value (P2RY12; agonist mode)?
Answer: 1%

Question: And the “% Inhibition” value (P2RY12; antagonist mode)?
Answer: 8%

Question: And the “% Activity” value (P2RY2; agonist mode)?
Answer: 2%

Question: And the “% Inhibition” value (P2RY2; antagonist mode)?
Answer: −4%

Question: And the “% Inhibition” value (PPYR1)?
Answer: −4%

Question: What about the “% Activity” value (SSTR1) of the same substance?
Answer: −3%

Question: And the protein expression (TLR10)?
Answer: no indication of PRP-1 effect

Question: What about the “colocalization with TLR6” value (TLR6) of the same substance?
Answer: nuclear and cytoplasmic colocalization with PRP-1 is demonstrated

Question: And the “fold upregulation (∆∆Ct)” value (TLR2; P<0.0001, 2^−∆∆Ct, normalized to GAPDH, ACTB)?
Answer: 5.26 fold and > 5 fold

Question: And the gene expression (TLR2; heat map, vs nontreated control, technical triplicates)?
Answer: high expression

Reference: paper PMC5743405 (International Journal of Oncology, 2017)
